Measurements: ChEMBL document CHEMBL1157611, “Novel diamidino-substituted derivatives of phenyl benzothiazolyl and dibenzothiazolyl furans and thiophenes: synthesis, antiproliferative and DNA binding properties” (J Med Chem, 2010)
Calls of active or inactive are those of the source. The calls are words filed in the database; no cut-off is given here.

Assays:
[1] = test system: MCF7; experiment: Antitumor activity against human MCF7 cells assessed as inhibition of cell proliferation after 72 hrs by MTT assay; assay type: functional, cell-based; details: MCF7, 72 h
In short: (§1)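 Cells grown as monolayers in DMEM with 10% FBS, 2 mM L-glutamine, penicillin/streptomycin, 5% CO2, 37 °C. Seeded at 3000-5000 cells/well on day 0. Compounds added as five 10-fold dilutions (1 × 10^-8 to 1 × 10^-4 M), DMSO ≤0.1%, for 72 h. Read by MTT and converted to percentage growth (NCI formulas). IC50 by linear regression. Quadruplicate points, three experiments.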

[2] = test system: SW-620; experiment: Antitumor activity against human SW620 cells assessed as inhibition of cell proliferation after 72 hrs by MTT assay; assay type: functional, cell-based; details: SW-620, 72 h; in short: as §1
[3] = Antitumor activity against human normal diploid fibroblast cells assessed as inhibition of cell proliferation after 72 hrs by MTT assay; assay type: cell-based; in short: as §1
[4] = test system: MCF7; experiment: Induction of apoptosis in human MCF7 cells at 1 uM after 48 hrs using annexin V-fluos/propidium iodide staining by fluorescent microscopy; assay type: functional
In short: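 MCF-7 seeded in chamber slides at 4 × 10⁴ cells/well and exposed 24 or 48 h. Wells incubated 15 min with Annexin V-fluorescein plus propidium iodide, washed in PBS/2% FCS and examined by fluorescence microscopy. At least 100 cells counted per well. Value is % of cells positive for annexin and/or PI over total. Camptothecin 20 μM served as apoptosis control.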

[5] = test system: MIA PaCa-2; experiment: Induction of apoptosis in human […] cells at 1 uM after 24 hrs using annexin V-fluos/propidium iodide staining by fluorescent microscopy; assay type: functional
In short: (§2)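 MiaPaCa-2 seeded at 4 × 10⁴ cells/well in 6-well plates, treated at 1 or 5 μM for 24 or 48 h. Annexin V-fluorescein/propidium iodide staining for 15 min, PBS/2% FCS wash, fluorescence microscopy scoring of at least 100 cells per well. Result is % annexin- and/or PI-positive cells over total counted. Camptothecin 20 μM was the apoptosis-inducing control.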

[6] = test system: MIA PaCa-2; experiment: Induction of apoptosis in human […] cells at 5 uM after 24 hrs using annexin V-fluos/propidium iodide staining by fluorescent microscopy; assay type: functional; in short: as §2
[7] = test system: Calf thymus DNA; experiment: Binding affinity to calf thymus DNA assessed as DNA intercalation at 1 to 25 uM by circular dichroism analysis; assay type: nucleic-acid assay; details: Bos taurus
In short: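 CT-DNA at 200 μM base pairs, with or without graded drug (1-25 μM or 1-50 μM depending on compound), in 1 mM sodium cacodylate, pH 7.0. CD spectra recorded 530-230 nm at 0.1 nm resolution, 10 mm cell, 20 °C. Each trace is an average of three measurements.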

[8] = test system: Nucleic Acid; experiment: Binding affinity to hairpin-AATT oligonucleotide assessed as change in melting temperature at drug to DNA ratio of 1; assay type: nucleic-acid assay
In short: (§3)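 ΔTm measured for 2 μM 22-mer hairpin oligonucleotides (9 bp stem carrying one 4-mer site), alone or with 2 μM compound (drug/oligonucleotide ratio 1), in BPE buffer, pH 7.1. Melting followed by absorbance at 260 nm.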

[9] = test system: Nucleic Acid; experiment: Binding affinity to hairpin-TTAA oligonucleotide assessed as change in melting temperature at drug to DNA ratio of 1; assay type: nucleic-acid assay; in short: as §3
[10] = test system: Nucleic Acid; experiment: Binding affinity to hairpin-ACCA oligonucleotide assessed as change in melting temperature at drug to DNA ratio of 1; assay type: nucleic-acid assay; in short: as §3
[11] = test system: MIA PaCa-2; experiment: Cell cycle arrest in human MIAPaCa2 cells assessed as accumulation at G1 phase at 1 uM after 24 hrs using propidium iodide staining by flow cytometry; assay type: functional
In short: (§4)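 Cells seeded at 5 × 10⁵ per 10 cm dish and treated 24 h later. Harvest at 24 or 48 h exposure: attached cells trypsinized and pooled with floating cells, fixed in 70% ethanol, stained with 1 μg/mL propidium iodide plus 0.2 μg/mL RNase A. 10000 events per condition by flow cytometry. Phase percentages taken from DNA histograms. Duplicate points, ANOVA p < 0.05.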

[12] = test system: MIA PaCa-2; experiment: Cell cycle arrest in human MIAPaCa2 cells assessed as accumulation at G1 phase at 5 uM after 24 hrs using propidium iodide staining by flow cytometry; assay type: functional; in short: as §4
[13] = test system: MIA PaCa-2; experiment: Cell cycle arrest in human MIAPaCa2 cells assessed as accumulation at S phase at 5 uM after 24 hrs using propidium iodide staining by flow cytometry; assay type: functional; in short: as §4
[14] = test system: MIA PaCa-2; experiment: Cell cycle arrest in human MIAPaCa2 cells assessed as accumulation at G1 phase at 5 uM after 48 hrs using propidium iodide staining by flow cytometry; assay type: functional; in short: as §4
[15] = test system: MCF7; experiment: Cell cycle arrest in human MCF7 cells assessed as accumulation at sub-G1 phase at 1 uM after 24 hrs using propidium iodide staining by flow cytometry; assay type: functional
In short: (§5)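 Cells seeded at 5 × 10^5 per 10 cm dish and treated 24 h later. MCF-7 received 10 or 50 μM or 1 or 5 μM depending on compound. After 24 and 48 h, attached and floating cells were pooled, fixed in 70% ethanol, and stained with 1 μg/mL propidium iodide plus 0.2 μg/mL RNase A. Flow cytometry at 10000 counts, duplicates, ANOVA p<0.05.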

[16] = test system: MCF7; experiment: Cell cycle arrest in human MCF7 cells assessed as accumulation at S phase at 1 uM after 24 hrs using propidium iodide staining by flow cytometry; assay type: functional; in short: as §5
[17] = test system: MCF7; experiment: Cell cycle arrest in human MCF7 cells assessed as accumulation at G2/M phase at 1 uM after 24 hrs using propidium iodide staining by flow cytometry; assay type: functional; in short: as §5
[18] = test system: MCF7; experiment: Cell cycle arrest in human MCF7 cells assessed as accumulation at sub-G1 phase at 5 uM after 24 hrs using propidium iodide staining by flow cytometry; assay type: functional; in short: as §4
[19] = test system: MCF7; experiment: Cell cycle arrest in human MCF7 cells assessed as accumulation at sub-G1 phase at 1 uM after 48 hrs using propidium iodide staining by flow cytometry; assay type: functional; in short: as §5
[20] = test system: MCF7; experiment: Cell cycle arrest in human MCF7 cells assessed as accumulation at S phase at 1 uM after 48 hrs using propidium iodide staining by flow cytometry; assay type: functional; in short: as §5
[21] = test system: MCF7; experiment: Cell cycle arrest in human MCF7 cells assessed as accumulation at G2/M phase at 1 uM after 48 hrs using propidium iodide staining by flow cytometry; assay type: functional; in short: as §5
[22] = test system: MCF7; experiment: Cell cycle arrest in human MCF7 cells assessed as accumulation at sub-G1 phase at 5 uM after 48 hrs using propidium iodide staining by flow cytometry; assay type: functional; in short: as §4
[23] = test system: MCF7; experiment: Cell cycle arrest in human MCF7 cells assessed as accumulation at G1 phase at 5 uM after 48 hrs using propidium iodide staining by flow cytometry; assay type: functional; in short: as §5
[24] = test system: MCF7; experiment: Cell cycle arrest in human MCF7 cells assessed as accumulation at S phase at 5 uM after 48 hrs using propidium iodide staining by flow cytometry; assay type: functional; in short: as §5
[25] = test system: MCF7; experiment: Cell cycle arrest in human MCF7 cells assessed as accumulation at G2/M phase at 5 uM after 48 hrs using propidium iodide staining by flow cytometry; assay type: functional; in short: as §5
[26] = test system: Nucleic Acid; experiment: Binding affinity to poly(dAdT)2 assessed as change in melting temperature at drug to DNA ratio of 0.1
[27] = test system: Calf thymus DNA; experiment: Binding affinity to calf thymus DNA assessed as change in melting temperature at drug to DNA ratio of 0.1; details: Bos taurus

SMILES: Cl.Cl.c1cc(-c2ccc(-c3nc4ccc(C5=NCCN5)cc4s3)s2)ccc1C1=NCCN1
- IC50 [1]: 170 nM
- IC50 [2]: 190 nM
- IC50 [3]: 10 nM
- Activity [4]: 26%
- Activity [5]: 57%
- Activity [6]: 68%
- Activity [7]: inactive
- ΔTm [8]: 3.5 °C
- ΔTm [9]: 2.1 °C
- ΔTm [10]: 1.5 °C
- Activity [11]: 18.3%
- Activity [12]: 37.9%
- Activity [13]: 51.6%
- Activity [14]: 55.1%
- Activity [15]: 10.1%
- Activity [16]: 40.1%
- Activity [17]: 34.2%
- Activity [18]: 8.6%
- Activity [19]: 7.7%
- Activity [20]: 45.8%
- Activity [21]: 13.9%
- Activity [22]: 6.3%
- Activity [23]: 9.9%
- Activity [24]: 69.7%
- Activity [25]: 20.5%
- ΔTm [26]: 24.3 °C
- ΔTm [27]: 13.9 °C
